Laboratory results as given in ChEMBL document CHEMBL3400013, “Synthesis and biological activity evaluation of hydrazone derivatives based on a Tröger's base skeleton” (Bioorg Med Chem, 2015).
The source made the active and inactive calls. The calls are words filed in the database; no cut-off is given here.

Experiments:
CCRF-CEM [1] = assay: Cell cycle arrest in human CCRF-CEM cells assessed as accumulation at G2/M phase at IC50 after 24 hrs by propidium iodide staining-based flow cytometry; format: functional
Summary of the method: (§1)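 Cells were then fixed in 70% ethanol, washed in hypotonic citrate buffer, treated with RNase (50 µg/mL) and stained with propidium iodide. Flow cytometry used a 488 nm laser. Apoptosis was scored as the percentage of particles with propidium content below G0/G1.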

BJ [2] = assay: Selectivity index, ratio of IC50 for human BJ cells to IC50 for human CCRF-CEM cells; format: functional; details: pooled result: one value given for 2 cell lines, strains, targets or settings
Staphylococcus aureus [3] = assay: Antimicrobial activity against methicillin-resistant Staphylococcus aureus MRSA 4591 up to 200 uM after 24 to 48 hrs by broth microdilution method; format: functional, organism-based
[4] = Metal chelating activity of the compound assessed as formation of Zn2+ complex by UV-vis spectrometry; format: physicochemical
Staphylococcus aureus [5] = assay: Antimicrobial activity against Staphylococcus aureus CCM 3953 up to 200 uM after 24 to 48 hrs by broth microdilution method; format: functional, organism-based
A549 [6] = assay: Cytostatic activity against human A549 cells after 72 hrs by MTT assay; format: functional, cell-based; details: A549, 72 h
Summary of the method: (§2)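 Cells were seeded at 25,000–30,000 per well and pre-incubated for 24 h at 37°C in 5% CO2. Four-fold compound dilutions were added in duplicate and incubated for 72 h. MTT was added for 1–4 h, and formazan was dissolved in 10% aq SDS (pH 5.5) overnight at 37°C. OD was read at 540 nm. IC50 came from dose-response curves, mean ± SD of eight independent experiments.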

[7] = Metal chelating activity of the compound assessed as formation of Mn2+ complex by UV-vis spectrometry; format: physicochemical
CCRF-CEM [8] = assay: Cell cycle arrest in human CCRF-CEM cells assessed as accumulation at S phase at 5 times IC50 after 24 hrs by propidium iodide staining-based flow cytometry; format: functional; summary of the method: as §1
CCRF-CEM [9] = assay: Cell cycle arrest in human CCRF-CEM cells assessed as accumulation at G0/G1 phase at IC50 after 24 hrs by propidium iodide staining-based flow cytometry; format: functional; summary of the method: as §1
Nucleic Acid [10] = assay: Binding affinity to DNA (unknown origin) assessed as DNA intercalation by UV-visible spectrophotometry in presence of Ni2+; format: nucleic-acid assay
K562 [11] = assay: Cytostatic activity against human K562 cells after 72 hrs by MTT assay; format: functional, cell-based; details: K562, 72 h; summary of the method: as §2
Escherichia coli = assay: Antimicrobial activity against Escherichia coli CCM 3954 up to 200 uM after 24 to 48 hrs by broth microdilution method; format: functional, organism-based
CCRF-CEM [12] = assay: Cell cycle arrest in human CCRF-CEM cells assessed as accumulation at S phase at IC50 after 24 hrs by propidium iodide staining-based flow cytometry; format: functional; summary of the method: as §1
Nucleic Acid [13] = assay: Binding affinity to DNA (unknown origin) assessed as DNA intercalation by UV-visible spectrophotometry; format: nucleic-acid assay
K562 [14] = assay: Selectivity index, ratio of IC50 for human MRC5 cells to IC50 for human K562 cells; format: functional
CCRF-CEM [15] = assay: Induction of apoptosis in human CCRF-CEM cells assessed as inhibition of RNA synthesis at 5 times IC50 after 24 hrs by propidium iodide/BrU staining by flow cytometry; format: functional; parameters: scale not given: the % may be the effect or the level left
[16] = Metal chelating activity of the compound assessed as formation of Cu2+ complex by UV-vis spectrometry; format: physicochemical
[17] = Cytostatic activity against human HCT116 cells after 72 hrs by MTT assay; format: functional, cell-based; details: HCT-116, 72 h; summary of the method: as §2
[18] = system: Staphylococcus haemolyticus; assay: Antimicrobial activity against methicillin-resistant Staphylococcus haemolyticus A1/16568 up to 200 uM after 24 to 48 hrs by broth microdilution method; format: functional, organism-based
Nucleic Acid [19] = assay: Binding affinity to DNA (unknown origin) assessed as DNA intercalation by UV-visible spectrophotometry in presence of Co2+; format: nucleic-acid assay
Nucleic Acid [20] = assay: Binding affinity to DNA (unknown origin) assessed as DNA intercalation by UV-visible spectrophotometry in presence of Cu2+; format: nucleic-acid assay
CEM-DNR = assay: Selectivity index, ratio of IC50 for human MRC5 cells to IC50 for human CEM-DNR cells; format: functional
HCT-116 [21] = assay: Selectivity index, ratio of IC50 for human MRC5 cells to IC50 for human HCT116 cells; format: functional
[22] = Metal chelating activity of the compound assessed as formation of Co2+ complex by UV-vis spectrometry; format: physicochemical
BJ [23] = assay: Selectivity index, ratio of IC50 for human BJ cells to IC50 for human K562-TAX cells; format: functional
Pichia kudriavzevii = assay: Antifungal activity against Candida crusei up to 200 uM after 24 to 48 hrs by broth microdilution method; format: functional, organism-based
BJ [24] = assay: Selectivity index, ratio of IC50 for human BJ cells to IC50 for human p53-/- HCT116 cells; format: functional
[25] = Metal chelating activity of the compound assessed as formation of Mg2+ complex by UV-vis spectrometry; format: physicochemical
CCRF-CEM [26] = assay: Cell cycle arrest in human CCRF-CEM cells assessed as accumulation at G2/M phase at 5 times IC50 after 24 hrs by propidium iodide staining-based flow cytometry; format: functional; summary of the method: as §1
CCRF-CEM [27] = assay: Cell cycle arrest in human CCRF-CEM cells assessed as accumulation at G0/G1 phase at 5 times IC50 after 24 hrs by propidium iodide staining-based flow cytometry; format: functional; summary of the method: as §1
Nucleic Acid [28] = assay: Binding affinity to DNA (unknown origin) assessed as DNA intercalation by UV-visible spectrophotometry in presence of Zn2+; format: nucleic-acid assay
Candida albicans = assay: Antifungal activity against Candida albicans up to 200 uM after 24 to 48 hrs by broth microdilution method; format: functional, organism-based
Pseudomonas aeruginosa = assay: Antimicrobial activity against multidrug-resistant Pseudomonas aeruginosa A/16575 up to 200 uM after 24 to 48 hrs by broth microdilution method; format: functional, organism-based
Candida tropicalis = assay: Antifungal activity against Candida tropicalis up to 200 uM after 24 to 48 hrs by broth microdilution method; format: functional, organism-based
CCRF-CEM [29] = assay: Induction of apoptosis in human CCRF-CEM cells assessed as apoptotic cells at IC50 after 24 hrs by propidium iodide staining-based flow cytometry; format: functional; summary of the method: as §1
A549 [30] = assay: Selectivity index, ratio of IC50 for human MRC5 cells to IC50 for human A549 cells; format: functional
CCRF-CEM [31] = assay: Induction of apoptosis in human CCRF-CEM cells assessed as inhibition of DNA synthesis at 5 times IC50 after 24 hrs by propidium iodide/BrdU staining by flow cytometry; format: functional; parameters: scale not given: the % may be the effect or the level left
CCRF-CEM [32] = assay: Induction of apoptosis in human CCRF-CEM cells assessed as inhibition of DNA synthesis at IC50 after 24 hrs by propidium iodide/BrdU staining by flow cytometry; format: functional; parameters: scale not given: the % may be the effect or the level left
BJ [33] = assay: Selectivity index, ratio of IC50 for human BJ cells to IC50 for human CEM-DNR cells; format: functional
CCRF-CEM [34] = assay: Induction of apoptosis in human CCRF-CEM cells assessed as apoptotic cells at 5 times IC50 after 24 hrs by propidium iodide staining-based flow cytometry; format: functional; summary of the method: as §1
HCT-116 [35] = assay: Selectivity index, ratio of IC50 for human MRC5 cells to IC50 for human p53-/- HCT116 cells; format: functional
Candida parapsilosis = assay: Antifungal activity against Candida parapsilosis up to 200 uM after 24 to 48 hrs by broth microdilution method; format: functional, organism-based

In the case of O=C(NN=C(c1ccccn1)c1ccccn1)c1ccc2c3c(ccc2c1)N1Cc2c(ccc4cc(C(=O)NN=C(c5ccccn5)c5ccccn5)ccc24)N(C3)C1, the Activity (CCRF-CEM [1]) is reported as 10.49%, the “Ratio IC50” value (BJ [2]) is reported as 1.7 and the Activity (Staphylococcus aureus [3]) is reported as “inactive”. For the same molecule, the Activity [4] was “Active”, the Activity (Staphylococcus aureus [5]) was “inactive” and the IC50 (A549 [6]) was 2.03 µM. The Activity [7] was “Not Active”, the Activity (CCRF-CEM [8]) was 68.14% and the Activity (CCRF-CEM [9]) was 28.27%. The Activity (Nucleic Acid [10]) was “Active”, the IC50 (K562 [11]) was 0.64 µM and the Activity (Escherichia coli) was “inactive”. The Activity (CCRF-CEM [12]) was 61.24%, the Activity (Nucleic Acid [13]) was “inactive” and the “Ratio IC50” value (K562 [14]) was 2.4. The Activity (CCRF-CEM [15]) was 55.9%, the Activity [16] was “Active” and the IC50 [17] was 0.46 µM. The Activity [18] was “inactive”, the Activity (Nucleic Acid [19]) was “Active” and the Activity (Nucleic Acid [20]) was “Active”. The “Ratio IC50” value (CEM-DNR) was 0.7, the “Ratio IC50” value (HCT-116 [21]) was 3.4 and the Activity [22] was “Active”. For the same molecule, the “Ratio IC50” value (BJ [23]) was 2.8, the Activity (Pichia kudriavzevii) was “inactive” and the “Ratio IC50” value (BJ [24]) was 2. For the same molecule, the Activity [25] was “Not Active”, the Activity (CCRF-CEM [26]) was 28.23% and the Activity (CCRF-CEM [27]) was 3.63%. The Activity (Nucleic Acid [28]) was “Active”, the Activity (Candida albicans) was “inactive” and the Activity (Pseudomonas aeruginosa) was “inactive”. For the same molecule, the Activity (Candida tropicalis) was “inactive”, the Activity (CCRF-CEM [29]) was 12.04% and the “Ratio IC50” value (A549 [30]) was 0.8. For the same molecule, the Activity (CCRF-CEM [31]) was 55.69%, the Activity (CCRF-CEM [32]) was 57.31% and the “Ratio IC50” value (BJ [33]) was 0.7. For the same molecule, the Activity (CCRF-CEM [34]) was 24.51%, the “Ratio IC50” value (HCT-116 [35]) was 2 and the Activity (Candida parapsilosis) was “inactive”.

For COC(=O)c1ccc(O)c(/C=N/NC(=O)c2ccc3c4c(ccc3c2)N2Cc3c(ccc5cc(C(=O)N/N=C/c6cc(C(=O)OC)ccc6O)ccc35)N(C4)C2)c1, the Activity (CCRF-CEM [1]) was 12.83%, the “Ratio IC50” value (BJ [2]) was 16.3 and the Activity (Staphylococcus aureus [3]) was “inactive”. The Activity [4] was “Active”, the Activity (Staphylococcus aureus [5]) was “inactive” and the IC50 (A549 [6]) was 11.9 µM. The Activity [7] was “Not Active”, the Activity (CCRF-CEM [8]) was 55.48% and the Activity (CCRF-CEM [9]) was 48.63%. The Activity (Nucleic Acid [10]) was “Active”, the IC50 (K562 [11]) was 9.76 µM and the Activity (Escherichia coli) was “inactive”. The Activity (CCRF-CEM [12]) was 38.54%, the Activity (Nucleic Acid [13]) was “inactive” and the “Ratio IC50” value (K562 [14]) was 9.4. The Activity (CCRF-CEM [15]) was 21.03%, the Activity [16] was “Active” and the IC50 [17] was 10.3 µM. For the same molecule, the Activity [18] was “inactive”, the Activity (Nucleic Acid [19]) was “Active” and the Activity (Nucleic Acid [20]) was “Active”. The “Ratio IC50” value (CEM-DNR) was 3.2, the “Ratio IC50” value (HCT-116 [21]) was 8.9 and the Activity [22] was “Active”. The “Ratio IC50” value (BJ [23]) was 4.3, the Activity (Pichia kudriavzevii) was “inactive” and the “Ratio IC50” value (BJ [24]) was 9.7. For the same molecule, the Activity [25] was “Not Active”, the Activity (CCRF-CEM [26]) was 13.26% and the Activity (CCRF-CEM [27]) was 31.26%. For the same molecule, the Activity (Nucleic Acid [28]) was “Active”, the Activity (Candida albicans) was “inactive” and the Activity (Pseudomonas aeruginosa) was “inactive”. The Activity (Candida tropicalis) was “inactive”, the Activity (CCRF-CEM [29]) was 12.85% and the “Ratio IC50” value (A549 [30]) was 7.7. The Activity (CCRF-CEM [31]) was 54.61%, the Activity (CCRF-CEM [32]) was 46.43% and the “Ratio IC50” value (BJ [33]) was 3.2. The Activity (CCRF-CEM [34]) was 14.56%, the “Ratio IC50” value (HCT-116 [35]) was 9.7 and the Activity (Candida parapsilosis) was “inactive”.
